Source: ChEMBL document CHEMBL1152814, “Novel cyano- and amidinobenzothiazole derivatives: synthesis, antitumor evaluation, and X-ray and quantitative structure-activity relationship (QSAR) analysis” (J Med Chem, 2009)
One block for each molecule: values may come before it. Calls of active or inactive are those of the source. The rule behind the calls is not given here.

How the values were obtained:
[1] = Antiproliferative activity against human WI38 cells after 72 hrs by MTT assay; type: cell-based; settings: WI-38, 72 h
Outline: (§1)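 Monolayers in DMEM with 10% FBS, 2 mM L-glutamine, penicillin/streptomycin, 37 °C, 5% CO2. Seeded at 3 × 10³ to 6 × 10³ cells/well on day 0. Agents added the next day in five 10-fold dilutions (10^-8–10^-4 mol/L), with a DMSO solvent control (max 0.25%). MTT read at 570 nm after 72 h. Quadruplicate points, three experiments. IC50 is the concentration giving 50% growth inhibition.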

HeLa = test: Antiproliferative activity against human HeLa cells after 72 hrs by MTT assay; type: functional, cell-based; outline: as §1
MIA PaCa-2 = test: Antiproliferative activity against human MIAPaCa2 cells after 72 hrs by MTT assay; type: functional, cell-based; settings: MIA PaCa-2, 72 h; outline: as §1
SW-620 = test: Antiproliferative activity against human SW620 cells after 72 hrs by MTT assay; type: functional, cell-based; settings: SW-620, 72 h; outline: as §1
MCF7 = test: Antiproliferative activity against human MCF7 cells after 72 hrs by MTT assay; type: functional, cell-based; settings: MCF7, 72 h; outline: as §1
NCI-H460 [2] = test: Antiproliferative activity against human H460 cells after 72 hrs by MTT assay; type: functional, cell-based; settings: NCI-H460, 72 h; outline: as §1
NCI-H460 [3] = test: Cell cycle arrest in human H460 cells assessed as reduction of percentage of cells in S phase at 5 to 50 uM after 24 hrs using propidium iodide staining by FACS; type: functional, cell-based
Outline: (§2)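 H 460 cells seeded at 2 × 10⁵/well and treated after overnight incubation with 5, 10 or 50 µM for 24 or 48 h. Attached and floating cells were pooled, fixed in 70% ethanol, treated with 0.2 µg/µL RNase A (37 °C, 15 min) and stained with 50 µg/mL propidium iodide. Flow cytometry counted 20000 events, in duplicate across two independent experiments.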

NCI-H460 [4] = test: Cell cycle arrest in human H460 cells assessed as reduction of percentage of cells in S phase at 5 to 50 uM after 48 hrs using propidium iodide staining by FACS; type: functional, cell-based; outline: as §2
NCI-H460 [5] = test: Cell cycle arrest in human H460 cells assessed as increase in percentage of cells in sub-G1 phase at 5 to 50 uM after 24 hrs using propidium iodide staining by FACS; type: functional, cell-based; outline: as §2
NCI-H460 [6] = test: Cell cycle arrest in human H460 cells assessed as increase in percentage of cells in sub-G1 phase at 5 to 50 uM after 48 hrs using propidium iodide staining by FACS; type: functional, cell-based; outline: as §2
NCI-H460 [7] = test: Induction of apoptosis in human H460 cells assessed as late apoptotic cells at 10 uM after 48 hrs using annexin V staining by FACS; type: functional
Outline: (§3)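 H 460 cells seeded at 2 × 10⁵/well and exposed for 48 h (5, 10 or 50 µM) against a vehicle control. Floating and attached cells were pooled and washed in binding buffer (10 mM HEPES, 140 mM NaCl, 2.5 mM CaCl2, pH 7.4). They were stained 20 min with annexin V Alexa Fluor 488 and 1 µg/mL 7-AAD, then read by flow cytometry. Quadrants: viable, early apoptotic, late apoptotic.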

NCI-H460 [8] = test: Induction of apoptosis in human H460 cells assessed as early apoptotic cells at 10 uM after 48 hrs using annexin V staining by FACS; type: functional; outline: as §3
NCI-H460 [9] = test: Induction of apoptosis in human H460 cells assessed as viable cells at 10 uM after 48 hrs using annexin V staining by FACS; type: functional; settings: NCI-H460, 48 h, read-out: Activity; outline: as §3
NCI-H460 [10] = test: Induction of apoptosis in human H460 cells assessed as late apoptotic cells after 48 hrs using annexin V staining by FACS; type: functional, cell-based; outline: as §3
NCI-H460 [11] = test: Induction of apoptosis in human H460 cells assessed as early apoptotic cells after 48 hrs using annexin V staining by FACS; type: functional, cell-based; outline: as §3
NCI-H460 [12] = test: Induction of apoptosis in human H460 cells assessed as viable cells after 48 hrs using annexin V staining by FACS; type: functional, cell-based; outline: as §3
HEp-2 = test: Antiproliferative activity against human Hep2 cells after 72 hrs by MTT assay; type: functional, cell-based; settings: HEp-2, 72 h; outline: as §1

SMILES: Cc1cccc(Nc2nc3ccc(C4=NCCN4)cc3s2)n1.Cl.Cl
IC50 [1]: 2 µM | IC50 (HeLa): 2 µM | IC50 (MIA PaCa-2): 2 µM | IC50 (SW-620): 2 µM | IC50 (MCF7): 2 µM | IC50 (NCI-H460 [2]): 2 µM | Activity (NCI-H460 [3]): Active | Activity (NCI-H460 [4]): Active | Activity (NCI-H460 [5]): Active | Activity (NCI-H460 [6]): Active | Activity (NCI-H460 [7]): 5.58% | Activity (NCI-H460 [8]): 24.05% | viability at 10 µM (NCI-H460 [9]): 67.7% | Activity (NCI-H460 [10]): Dose-dependent effect | Activity (NCI-H460 [11]): Dose-dependent effect | Activity (NCI-H460 [12]): Dose-dependent effect

SMILES: Cc1cccnc1Nc1nc2ccc(C3=NCCN3)cc2s1
IC50 (HeLa): 3 µM | IC50 (MIA PaCa-2): 3 µM | IC50 (SW-620): 2 µM | IC50 (MCF7): 2 µM | IC50 (NCI-H460 [2]): 2 µM

SMILES: Clc1ccc(Nc2nc3ccc(C4=NCCN4)cc3s2)nc1
IC50 [1]: 1 µM | IC50 (HeLa): 1 µM | IC50 (MIA PaCa-2): 1.6 µM | IC50 (SW-620): 1.3 µM | IC50 (MCF7): 1.4 µM | IC50 (NCI-H460 [2]): 1.5 µM

SMILES: Cc1ccc(Nc2nc3ccc(C#N)cc3s2)nc1
IC50 [1]: 4 µM | IC50 (HEp-2): > 10 µM | IC50 (HeLa): 9 µM | IC50 (MIA PaCa-2): 5 µM | IC50 (SW-620): > 10 µM | IC50 (MCF7): > 10 µM

SMILES: Cc1cccc(Nc2nc3ccc(C#N)cc3s2)n1
IC50 [1]: > 10 µM | IC50 (HEp-2): > 10 µM | IC50 (HeLa): 8 µM | IC50 (MIA PaCa-2): 6 µM | IC50 (SW-620): 4 µM | IC50 (MCF7): 8 µM

SMILES: Cc1cccnc1Nc1nc2ccc(C#N)cc2s1
IC50 [1]: 2.3 µM | IC50 (HEp-2): > 10 µM | IC50 (HeLa): > 10 µM | IC50 (MIA PaCa-2): 3 µM | IC50 (SW-620): 3 µM | IC50 (MCF7): > 10 µM

Continued, in another order:

IC50 (HeLa): 16 µM | IC50 (MIA PaCa-2): 38 µM | IC50 (SW-620): 30 µM | IC50 (MCF7): 22 µM | IC50 (NCI-H460 [2]): 15 µM
SMILES: CC(C)NC(=N)c1ccc2nc(NC(=O)c3ccccc3)sc2c1
IC50 [1]: > 100 µM

IC50 (HeLa): 13 µM | IC50 (MIA PaCa-2): 32 µM | IC50 (SW-620): 35 µM | IC50 (MCF7): 13 µM | IC50 (NCI-H460 [2]): 22 µM
SMILES: CC(C)NC(=N)c1ccc2nc(NC(=O)c3ccc(F)cc3)sc2c1
IC50 [1]: > 100 µM

IC50 (HeLa): 9 µM | IC50 (MIA PaCa-2): 17 µM | IC50 (SW-620): 17 µM | IC50 (MCF7): 13 µM | IC50 (NCI-H460 [2]): 16 µM
SMILES: CC(C)NC(=N)c1ccc(C(=O)Nc2nc3ccccc3s2)cc1
IC50 [1]: 16 µM

IC50 (HeLa): 9 µM | IC50 (MIA PaCa-2): 12 µM | IC50 (SW-620): 13 µM | IC50 (MCF7): 5 µM | IC50 (NCI-H460 [2]): 15 µM
SMILES: CC(C)NC(=N)c1ccc2nc(Nc3ccc(Cl)cn3)sc2c1
IC50 [1]: 17 µM

IC50 (HeLa): 7 µM | IC50 (MIA PaCa-2): 11 µM | IC50 (SW-620): 15 µM | IC50 (MCF7): 13 µM | IC50 (NCI-H460 [2]): 5 µM
SMILES: CC(C)NC(=N)c1ccc2nc(Nc3ncccn3)sc2c1
IC50 [1]: 75 µM
